Series [1] relates to Leishmania donovani. The series can be described thus: Antikinetoplastid activity against Leishmania donovani MHOM/ET/67/HU3 amastigotes after 3 days incubation at 37 degC under dark condition and 5% CO2 atmosphere by SYBR green I dye based assay. The format is functional, organism-based. Conditions: MHOM/ET/67/HU3, 72 h. The procedure, abridged: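 Axenic amastigotes were obtained by diluting log-phase LV9 promastigotes into amastigote medium (M-199 with KCl, glucose, glutamine, trypticase peptone, haemin, 20% FBS; pH 5.5) and grown at 37 °C in 5% CO2. Parasites were exposed to the compounds for 72 h, then lysed. Growth was read by SYBR Green I DNA fluorescence against a parasite-density standard range, and the IC50 was derived.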

A short description of series [2]: Cytotoxicity against mouse RAW264.7 cells assessed as cell survival at 100 uM after 24 hrs incubation by trypan blue exclusion method. Conditions: read-out: Survival. The series is classed as cell-based. The method in brief:
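RAW 264.7 mouse macrophages grown in DMEM with 10% heat-inactivated FBS, seeded at 5 × 10^4 cells/well, and held 24 h at 37 °C in 5% CO2. Medium was then replaced with fresh DMEM containing compound, followed by a further 24 h incubation. Cells were scraped off, stained with trypan blue and counted live on a hemocytometer. Viability is given as % of untreated cells (100%).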

Series [3] has as its system Trypanosoma brucei brucei. The series can be described thus: Antikinetoplastid activity against Trypanosoma brucei brucei CMP by drug incubation infectivity test. The series is classed as functional. To be noted: read-out: MEC.
The subject of series [4] is Leishmania donovani. As to the kind of experiment: Antikinetoplastid activity against Leishmania donovani MHOM/ET/67/HU3 promastigotes after 3 days incubation at 27 degC under dark condition and 5% CO2 atmosphere by MTT assay. Conditions: MHOM/ET/67/HU3, 72 h. The series is classed as functional, organism-based. In general terms: Tetrazolium dyes change colour on reduction, which living cells bring about.

Series [5] is described as follows: Cytotoxicity against human MCF7 cells assessed as cell survival at 100 uM after 72 hrs incubation by MTT assay. The series is classed as cell-based. To be noted: read-out: Survival.
For series [6], the system named is MCF7. As to the kind of experiment: Cytotoxicity against human MCF7 cells assessed as cell viability after 72 hrs incubation by MTT assay. The series is classed as cell-based. Conditions: MCF7, 72 h.

The values that follow come from ChEMBL document CHEMBL2021923, “Synthesis and antikinetoplastid activities of 3-substituted quinolinones derivatives” (Eur J Med Chem, 2012).

Consider `CCCCCCCCCCCCCCCCOP(=O)([O-])OCC[N+](C)(C)C` [MILTEFOSINE], for which the midpoint of inhibition in series [1], the IC50, lay at 5 µM. In addition, the viability at 24 h, 100 µM in series [2] was found to be 85%.
With `Cc1ccc(S(=O)(=O)Oc2c(N)c(=O)n(C)c3ccccc23)cc1`, the minimal effective concentration in series [3] was 12.5 µM. Moreover, in series [4], the concentration for half-maximal inhibition (IC50) (commonly the midpoint of a concentration-inhibition curve) came out at 30 µM. For the same compound, the viability at 72 h, 100 µM in series [5] is 24%.
With `COc1cc(C(=O)Nc2c(O)c3ccccc3n(C)c2=O)cc(OC)c1OC`, the minimal effective concentration in series [3] is over 200 µM. Further, the IC50 in series [1] is over 100 µM; in series [4] it was 3.5 µM. In addition, the viability at 72 h, 100 µM in series [5] was 100%.
In the case of `COc1cc(C(=O)Nc2c(OS(=O)(=O)c3ccc(C)cc3)c3ccccc3[nH]c2=O)cc(OC)c1OC`, the minimal effective concentration in series [3] was over 200 µM. The compound also registered a 50% inhibitory concentration (IC50) in series [4] of 18 µM. In addition, the viability at 72 h, 100 µM in series [5] is 55%.
The matching figures for `COc1cc(C(=O)Nc2c(OS(=O)(=O)c3cccs3)c3ccccc3n(C)c2=O)cc(OC)c1OC`: over 200 µM, 14 µM and 77%.
Turning to `Cn1c(=O)c(NC(=O)CCCCCCCCCCOn2nnc3ccccc32)c(O)c2ccccc21`, in series [3], the minimal effective concentration is 200 µM. For the same compound, half-maximal inhibition in series [4] (IC50) was put at 34 µM. In series [5], the viability at 72 h, 100 µM was 72%.
On to `Cn1c(=O)c(NC(=O)c2ccc3c(c2)C=CC(C)(C)O3)c(O)c2ccccc21`, for which the minimal effective concentration in series [3] was over 200 µM. Moreover, the IC50 in series [4] turned out to be 53 µM. In series [5], the viability at 72 h, 100 µM amounted to 100%.
Consider `COc1cc(C(=O)Nc2c(OS(=O)(=O)c3ccc(C)cc3)c3ccccc3n(C)c2=O)cc(OC)c1OC`, for which, in series [3], the minimal effective concentration is over 200 µM. The IC50 in series [4] came to 41 µM. Besides, the viability at 72 h, 100 µM in series [5] was 84%.
For `CCCCNc1cc2ccccc2n(C)c1=O`, in series [3], the minimal effective concentration is over 200 µM. The half-inhibitory concentration (IC50) was over 100 µM in series [4] and 7 µM in series [6]. Also, the viability at 72 h, 100 µM in series [5] was found to be 10%.
For `Cn1c(=O)c(NC(=O)c2ccc3c(c2)CCC(C)(C)O3)c(O)c2ccccc21`, the minimal effective concentration in series [3] was over 200 µM. For the same compound, the IC50 in series [4] was found to be 56 µM. Moreover, in series [5], the viability at 72 h, 100 µM worked out at 98%.
For `Cc1ccc(S(=O)(=O)Oc2c(NC(=O)c3ccc4c(c3)C=CC(C)(C)O4)c(=O)n(C)c3ccccc23)cc1`, the minimal effective concentration in series [3] was over 200 µM. The compound further yielded a concentration for half-maximal inhibition (IC50) in series [4] of 30 µM. In series [5], the viability at 72 h, 100 µM was 37%.
For the compound `COc1ccc(C(=O)Nc2c(OS(=O)(=O)c3ccc(C)cc3)c3ccccc3n(C)c2=O)cc1`, the minimal effective concentration in series [3] was over 200 µM. This compound came in with a 50% inhibitory concentration (IC50) in series [4] of 25 µM. The viability at 72 h, 100 µM in series [5] worked out at 82%.
Consider `CCCC(=O)Nc1c(O)c2ccccc2n(C)c1=O`, for which, in series [3], the minimal effective concentration is over 200 µM. Besides, the values for the IC50 in series [1] and in series [4] were 3 µM and 11 µM, respectively. In addition, in series [5], the viability at 72 h, 100 µM was 97%.
As for `O=[N+]([O-])c1c(O)nc2ccccc2c1O`, the minimal effective concentration in series [3] was over 200 µM. In series [4], the IC50 was over 100 µM. Also, in series [2], the viability at 24 h, 100 µM was found to be 90%.
Turning to `Cn1c(=O)c(NC(=O)c2ccc(F)cc2)c(O)c2ccccc21`, the minimal effective concentration in series [3] is over 200 µM. The compound also came in with a half-maximal inhibitory concentration (IC50) in series [4] of over 100 µM. Moreover, in series [5], the viability at 72 h, 100 µM turned out to be 74%.
The corresponding values for `Cn1c(=O)c(NC(=O)c2cc3ccccc3[nH]2)c(O)c2ccccc21` are over 200 µM, over 100 µM and 107%.
For the compound `Cn1c(=O)c([N+](=O)[O-])c(O)c2ccccc21`, the minimal effective concentration in series [3] is over 200 µM. This compound gave an IC50 in series [4] of over 100 µM. For the same compound, the viability at 24 h, 100 µM in series [2] stood at 80%.
In the case of `CCCC(=O)Nc1c(OS(=O)(=O)c2ccc(C)cc2)c2ccccc2n(C)c1=O`, in series [3], the minimal effective concentration is over 200 µM. The IC50 in series [4] amounted to 50 µM. In addition, in series [5], the viability at 72 h, 100 µM is 55%.
Turning to `COc1ccc(C(=O)Nc2c(O)c3ccccc3n(C)c2=O)cc1`, in series [3], the minimal effective concentration was over 200 µM. Also, the concentration for half-maximal inhibition (IC50) in series [1] was over 100 µM; in series [4], 11 µM. In series [5], the viability at 72 h, 100 µM came to 81%.
`N=C(N)c1ccc(OCCCCCOc2ccc(C(=N)N)cc2)cc1` [PENTAMIDINE]: the minimal effective concentration in series [3] turned out to be 5 µM. For the same compound, it took 2.84 µM to reach half-maximal inhibition in series [4] (IC50). Also, the viability at 24 h, 100 µM in series [2] turned out to be 75%.
Consider `Cn1c(=O)cc(O)c2ccccc21`, for which the minimal effective concentration in series [3] was over 200 µM. In series [4], this compound came in with an IC50 of over 100 µM. Besides, the viability at 24 h, 100 µM in series [2] stood at 70%.
`COc1ccc(C(=O)Nc2cc3cc(Br)ccc3n(C)c2=O)cc1`: the minimal effective concentration in series [3] was over 200 µM. Also, the IC50 in series [4] is over 100 µM. In addition, in series [5], the viability at 72 h, 100 µM is 20%.
`COc1cc(C(=O)Nc2c(O)c3ccccc3[nH]c2=O)cc(OC)c1OC`: in series [3], the minimal effective concentration is over 200 µM. In addition, the half-maximal inhibitory concentration (IC50) in series [4] is over 100 µM. Also, the viability at 72 h, 100 µM in series [5] turned out to be 76%.
On to `COc1ccc(C(=O)Nc2cc3ccccc3n(C)c2=O)cc1`, for which, in series [3], the minimal effective concentration was over 200 µM. Further, the IC50 in series [4] was over 100 µM. The viability at 72 h, 100 µM in series [5] stood at 89%.
The corresponding values for `Cc1ccc(S(=O)(=O)Oc2c(NC(=O)c3cc4ccccc4[nH]3)c(=O)n(C)c3ccccc23)cc1` are over 200 µM, 42 µM and 50%.
Regarding `Cc1ccc(S(=O)(=O)Oc2c(NC(=O)c3ccc4c(c3)CCC(C)(C)O4)c(=O)n(C)c3ccccc23)cc1`, the minimal effective concentration in series [3] is over 200 µM. In series [4], the IC50 is 30 µM. For the same compound, the viability at 72 h, 100 µM in series [5] is 100%.
The corresponding values for `Cc1ccc(S(=O)(=O)Oc2c(NC(=O)c3ccc(F)cc3)c(=O)n(C)c3ccccc23)cc1` are over 200 µM, 49 µM and 57%.
With `COc1ccc(C(=O)Nc2cc3cc(OC)ccc3n(C)c2=O)cc1`, the minimal effective concentration in series [3] was over 200 µM. This compound showed a 50% inhibitory concentration (IC50) in series [4] of over 100 µM. Besides, the viability at 72 h, 100 µM in series [5] amounted to 22%.
In the case of `Cc1ccc(S(=O)(=O)Oc2c(NC(=O)CCCCCCCCCCOn3nnc4ccccc43)c(=O)n(C)c3ccccc23)cc1`, in series [3], the minimal effective concentration was over 200 µM. The IC50 in series [4] came out at 37 µM. Further, the viability at 72 h, 100 µM in series [5] was determined as 69%.
Take `Cc1ccc(S(=O)(=O)Oc2c([N+](=O)[O-])c(=O)n(C)c3ccccc23)cc1`: in series [3], the minimal effective concentration was over 200 µM. In addition, the IC50 in series [1] amounted to 2 µM; in series [4], 3 µM. Also, in series [2], the viability at 24 h, 100 µM was 100%.
